Only some compounds are listed: those with a hit (about 0.79% of all), similar ones and a draw of the others.
mIAP block: mouse IAP inhibition; purified mouse IAP, CDP-Star luminescence, 30 min; inhibition, % at 10 µM; 330,000 tested, 0.2% active; AID 2806;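 active = inhibition of at least 40% at 10 µM in the primary screen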
bIAP inh: intestinal alkaline phosphatase (bovine) inhibition. purified bovine IAP, CDP-star luminescence, 30 min. inhibition, % at 20 µM. AID 1019. 190,000 tested, under 10 active;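 active = over 50% inhibition of intestinal alkaline phosphatase at 20 µM in the single-dose screen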
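Incubation: 30 min reaction at room temperature / Material: purified bovine intestinal alkaline phosphatase (IAP) enzyme / Input: enzyme at 1/65,000,000 dilution / Dosing: 20 µM single dose / Signal: CDP-star luminescence signal / Reagent: CDP-star chemiluminescent phosphatase substrate, 30 µM final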
bIAP activator: increases bovine intestinal alkaline phosphatase activity | activation factor at 20 µM | AID 1016 | 200,000 tested, 0.17% active | purified bovine IAP, CDP-star luminescence, 30 min; hits give high values; fold of DMSO-control signal, blank-subtracted;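 active = activation factor of 2 or more at 20 µM, a signal rise over negative controls twice the positive control's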
mIAP activ: increases mouse intestinal alkaline phosphatase activity | muIAP, CDP-Star luminescence, 30 min; hits give high values; 1 = vehicle-only enzyme signal, 0 = enzyme-free wells | activation factor at 10 µM | 330,000 tested, 0.24% active;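 active = activation factor of at least 2 at 20 µM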
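System: Mouse IAP enzyme | Also added: CDP-Star substrate | Dosing: Compounds dispensed in DMSO | Schedule: 30 min enzyme-substrate-compound incubation at room temperature | Technique: Chemiluminescence readout | Control set: DMSO-only wells and no-enzyme negative control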
hIAP block: human IAP inhibition; purified IAP, CDP-Star luminescence, 30 min; inhibition, % at 10 µM; 330,000 tested, 0.12% active; AID 2544;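 active = inhibition reaching a set limit with compound at 10 µM in the primary screen, cut at about 35% in these data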
Target sequence (P09923 whole entry, looked up): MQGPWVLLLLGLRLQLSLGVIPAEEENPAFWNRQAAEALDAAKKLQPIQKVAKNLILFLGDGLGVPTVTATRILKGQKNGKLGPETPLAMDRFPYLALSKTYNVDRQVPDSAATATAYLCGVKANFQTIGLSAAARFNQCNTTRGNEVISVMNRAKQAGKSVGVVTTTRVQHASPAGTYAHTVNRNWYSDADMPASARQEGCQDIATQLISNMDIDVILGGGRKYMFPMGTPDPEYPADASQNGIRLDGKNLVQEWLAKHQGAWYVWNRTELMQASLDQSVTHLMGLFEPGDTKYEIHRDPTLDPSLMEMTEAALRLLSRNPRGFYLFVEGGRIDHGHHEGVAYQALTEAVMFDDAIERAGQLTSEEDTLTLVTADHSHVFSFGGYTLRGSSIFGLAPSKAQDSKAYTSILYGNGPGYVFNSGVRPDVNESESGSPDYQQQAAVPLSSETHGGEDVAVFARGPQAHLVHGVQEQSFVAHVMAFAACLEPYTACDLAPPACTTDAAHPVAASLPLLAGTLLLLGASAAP
hIAP activ: human IAP activation | 330,000 tested, 0.16% active | P09923 | purified human IAP, CDP-Star luminescence, 30 min; hits give high values; 1 = vehicle-only enzyme, 0 = enzyme-free background | activation factor at 10 µM;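 active = activation factor of the enzyme at least 2-fold when tested at 20 µM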
Numbers stand for hits; n = inactive; x = no result given.

SMILES	mIAP block	bIAP inh	bIAP activator	mIAP activ	hIAP block	hIAP activ
C[C@H](CO)N1C[C@H](C)[C@@H](CN(C)C(=O)Nc2ccc(C(F)(F)F)cc2)Oc2ccc(NC(=O)Nc3ccccc3)cc2C1=O	n	x	x	2.43	n	n
CCn1cc(/C=N\NC(=O)c2ccc3c(c2)c(C)c(C)n3Cc2ccccc2)c(C)n1	n	n	4.2	n	n	n
CC(=O)c1ccc(OCCCC(=O)N2CCN(S(=O)(=O)c3ccc(C)cc3C)CC2)cc1	n	x	x	n	n	n
CC(Cc1cccs1)NC(=S)Nc1ccc(Cl)c(Cl)c1 (configuration not stated)	n	n	n	2.04	n	n
O=C(Nc1cccc(Cl)c1)c1cc(N=Nc2ccc([N+](=O)[O-])cc2Cl)ccc1O	n	x	x	n	38	n
CCN(CC)S(=O)(=O)c1ccc(C)c(NC(=S)NC2CCCCC2)c1	n	x	x	2.04	n	n
COc1ccc(C(=O)COC(=O)c2sccc2C)cc1OC	n	x	x	n	n	n
CCN(CC(=O)Nc1cccc(F)c1)Cc1nc2ccccc2c(=O)[nH]1	n	n	n	n	n	n
C[C@H](CO)N1C[C@H](C)[C@@H](CN(C)C(=O)Nc2ccccc2)Oc2ccc(NC(=O)Nc3ccc(C(F)(F)F)cc3)cc2C1=O	n	x	x	n	n	n
O=C(OCc1nnc(-c2ccc([N+](=O)[O-])cc2)o1)c1ccc(F)c(S(=O)(=O)N2CCOCC2)c1	n	x	x	n	n	n
C[C@@H]1CN([C@@H](C)CO)C(=O)c2cc(NC(=O)Nc3ccc4c(c3)OCO4)ccc2O[C@H]1CN(C)S(=O)(=O)c1ccc(F)cc1	n	x	x	2.4	n	n
CCOC(=O)C1CCN(C(=O)C2CCCN(S(=O)(=O)c3ccc(OCC)c(Cl)c3)C2)CC1 (configuration not stated)	n	x	x	n	n	n
COc1ccc(CCNC(=S)NCc2ccc(Cl)c(Cl)c2)cc1OC	n	n	n	2.04	n	n
COc1ccc(CNC(=O)COC(=O)CCn2c(C)csc2=O)cc1OC	n	x	x	n	n	n
COc1ccc(NC(=O)Nc2ccc3c(c2)C(=O)N([C@H](C)CO)C[C@H](C)[C@@H](CN(C)C(=O)Nc2ccc(C(F)(F)F)cc2)O3)cc1	n	x	x	2.1	n	n
Cc1onc(-c2ccccc2)c1NC(=O)Nc1ccc(OC(F)F)cc1	n	x	x	2	n	n
Cc1c(CCO)c(=O)[nH]n1S(=O)(=O)c1ccc(F)cc1	n	x	x	n	n	n
NC1=NC2(CCC(c3ccccc3)CC2)n2c(nc3ccccc32)N1 (configuration not stated)	n	n	2.9	n	n	n
CCn1ncc(/C=N\NC(=O)c2ccc3c(c2)c(C)c(C)n3Cc2ccccc2)c1C	n	n	4.5	3.4	n	n
CCCc1ccc(C(C)NC(=S)NC2CCCCC2)cc1 (configuration not stated)	n	x	x	2.31	n	n
Cc1ccc(C(=O)NC(NC(=O)c2ccc(C)cc2)C(Cl)Cl)cc1	n	n	n	3.4	n	n
N#Cc1cc(Oc2ccc3ccccc3c2)c(-n2nnc3ccccc32)cc1C#N	n	n	n	n	n	n
Cc1ccc(S(=O)(=O)NNC(=O)C(O)(c2ccccc2)c2ccccc2)cc1	n	n	n	n	n	n
CC[C@H](C)[C@@H](C(=O)NCCCCCCCCCCC(=O)N1CCN(C(=O)OC(C)(C)C)CC1)n1cc(CCCCCNC(=O)OC(C)(C)C)nn1	n	x	x	2.5	n	n
C=CCN1C(=O)c2ccc(C(=O)N(CC)CC(=O)Nc3c(F)cccc3F)cc2C1=O	n	x	x	n	n	n
SMILES	mIAP block	bIAP inh	bIAP activator	mIAP activ	hIAP block	hIAP activ
CCc1ccc(NC(=O)Nc2cccc(OC)c2)cc1	n	n	n	2.51	n	n
CN1CCN(S(=O)(=O)c2cccc(C(=O)N3CCN(c4ccccc4F)CC3)c2)CC1	n	x	x	n	n	n
CC(NC(=O)c1cc2cc(F)ccc2[nH]1)c1ccccc1 (configuration not stated)	n	x	x	n	n	n
COc1ccc(C2=NOC(Cn3nc(-c4ccccc4)cc3C(=O)NCc3ccccc3OC)C2)cc1 (configuration not stated)	n	x	x	2.07	n	n
FC(F)Sc1ccc(NC(=S)NCC2CCCCC2)cc1	n	x	n	3.3	n	n
O=C(CN1C(=O)NC2(CCCCCCC2)C1=O)NCc1ccccc1	n	x	x	n	n	n
Fc1cccc(NC(=S)NCc2ccccc2Cl)c1	n	x	x	3.03	n	n
CCN1CCC(NC(=O)Nc2cc(Cl)ccc2OC)CC1	n	n	n	n	n	n
CC1CC(C)CN(C(=O)c2cccc(S(=O)(=O)NCc3ccccc3)c2)C1 (configuration not stated)	n	x	x	n	n	n
CC(C)CN(C(=O)CN(C)C(=O)c1ccco1)c1c(N)n(CC(C)C)c(=O)[nH]c1=O	n	x	x	n	n	n
CC1CC(C)(C)NCCNC(C)CC(C)(C)NCCN1 (configuration not stated)	n	n	2.8	n	n	n
Cc1cc(C)n(-c2nc(NCCN(C)C)c3c4c(sc3n2)COC(C)(C)C4)n1	n	x	x	n	n	n
c1ccc2c3c([nH]c2c1)C(C1CCCCC1)N(Cc1ncc[nH]1)CC3 (configuration not stated)	n	n	2.1	n	n	n
OCCN1CCN(CC(O)COc2ccc3ccccc3c2)CC1 (configuration not stated)	n	n	2.9	n	n	n
Cc1ccc(Cl)cc1NC(=S)NCCCSC1CCCCC1	n	x	n	3.1	n	n
CN(C)c1ccc(/C=C/c2ccc3ccccc3[n+]2C)cc1	42	n	n	n	n	n

Screens as filed in PubChem BioAssay.
